This note sets out measurements from publication PMC11040708 (JACS Au, 2024).

The experiment has as its target N-HSP90α WT (Homo sapiens, UniProt P07900). Kind of experiment: SPR kinetics, two-state reaction model, amine-coupled protein. Type of experiment: binding. The essentials: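 Protein was pre-incubated with a 100-fold excess of a reference ATP-site inhibitor, diluted to 20 μg/mL in acetate pH 4.50, and amine-coupled to a CM5 chip (~4000 RU). Compounds came from 10 mM DMSO stock as 2-fold series in HEPES/Tween 20 buffer at 30 μL/min, with 120 s contact and 200–600 s dissociation. Solvent-corrected, double-referenced data were fitted with mass transport.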

One may read the Kd as a measure of binding affinity in units of concentration. A lower Kd goes with tighter binding. In turn, `O=c1cc(-c2ccc(O)c(O)c2)oc2cc(O[C@@H]3O[C@H](CO)[C@@H](O)[C@H](O)[C@H]3O)cc(O)c12` [compound 5] had a Kd of 6.06 µM.
